This is an account of results in ChEMBL document CHEMBL4321820, “Identification and Optimization of Mechanism-Based Fluoroallylamine Inhibitors of Lysyl Oxidase-like 2/3” (J Med Chem, 2019).

Molecules are shown by their SMILES. Activity calls are given as the source filed them. The calls are words filed in the database; no cut-off is given here.

The test system of series [1] is Mus musculus. The experiment in a line: Antifibrotic activity in CCl4-induced BALB/c mouse model of liver fibrosis assessed as reduction in liver fibrosis area at 5 mg/kg, po administered once daily at week 4 to 6 by picro-sirius red staining based microscopy. It is filed as functional, organism-based. In a few lines:
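Female BALB/c mice given CCl4 i.p. (1 mL/kg of 25% CCl4 in olive oil) twice weekly for 6 weeks; sacrificed 48 h after last dose. Test articles oral, once daily: prophylactic weeks 1-6 or therapeutic weeks 4-6; imatinib control 50 mg/kg daily weeks 1-6. One formalin-fixed liver lobe stained for Picro Sirius Red and α-SMA; fibrotic area as % of total liver area; mean ± SEM, one-way ANOVA with Dunnett's test.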

The subject of series [2] is Mus musculus. The experiment in a line: Antifibrotic activity in ip dosed bleomycin-induced C57BL/6 mouse model of lung fibrosis assessed as reduction in Ashcroft score administered on day 7 to 27 measured on day 28 by H and E staining based microscopy. Format: functional, organism-based. A digest of the protocol: (§1)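 Female C57BL/6 mice, 6-8 weeks old, under isoflurane received intranasal bleomycin sulphate 0.05 U/mouse in PBS; controls got PBS. Once-daily i.p. treatment days 7-27, n=12/group; imatinib 50 mg/kg i.p. as comparator. Sacrifice at day 28; lung fibrosis scored by Ashcroft score.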

The subject of series [3] is Mus musculus. The experiment in a line: Antifibrotic activity in bleomycin-induced C57BL/6 mouse model of lung fibrosis assessed as reduction in Ashcroft score at 15 mg/kg, ip administered on day 7 to 27 measured on day 28 by H and E staining based microscopy. It is filed as functional, organism-based. A digest of the protocol:
as §1

A further series deals with T1, Lysyl oxidase homolog 2 (Homo sapiens, UniProt Q9Y4K0).
T1 sequence (Q9Y4K0 whole entry): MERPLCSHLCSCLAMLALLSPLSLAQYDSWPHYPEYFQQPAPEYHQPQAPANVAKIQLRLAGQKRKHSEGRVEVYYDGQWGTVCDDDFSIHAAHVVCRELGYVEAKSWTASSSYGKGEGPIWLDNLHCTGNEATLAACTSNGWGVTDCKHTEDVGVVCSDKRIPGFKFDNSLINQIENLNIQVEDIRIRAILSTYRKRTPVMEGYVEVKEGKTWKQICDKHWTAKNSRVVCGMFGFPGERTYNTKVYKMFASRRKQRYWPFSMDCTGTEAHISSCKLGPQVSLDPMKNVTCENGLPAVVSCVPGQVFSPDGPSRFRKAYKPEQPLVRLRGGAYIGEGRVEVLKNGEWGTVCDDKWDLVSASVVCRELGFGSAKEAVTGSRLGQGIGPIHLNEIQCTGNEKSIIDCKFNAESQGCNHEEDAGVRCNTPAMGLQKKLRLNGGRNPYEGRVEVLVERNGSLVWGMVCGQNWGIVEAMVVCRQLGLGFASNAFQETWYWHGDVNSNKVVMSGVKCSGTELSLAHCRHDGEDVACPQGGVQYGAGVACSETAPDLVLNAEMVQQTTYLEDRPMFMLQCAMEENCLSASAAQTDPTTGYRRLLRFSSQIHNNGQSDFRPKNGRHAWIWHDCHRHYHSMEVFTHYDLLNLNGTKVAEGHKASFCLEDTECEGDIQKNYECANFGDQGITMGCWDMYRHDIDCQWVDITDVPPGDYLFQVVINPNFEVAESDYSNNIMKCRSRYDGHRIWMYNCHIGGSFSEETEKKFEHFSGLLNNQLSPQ
The experiment in a line: Inhibition of recombinant human LOXL2 assessed as inhibition of collagen cross linking compound replenishment for 5 days and measured on day 7 by UPLC-ESI-MS/MS analysis.

For the next series, the target named is T2, Lysyl oxidase homolog 4 (Homo sapiens, UniProt Q96JB6).
T2 sequence (Q96JB6 whole entry): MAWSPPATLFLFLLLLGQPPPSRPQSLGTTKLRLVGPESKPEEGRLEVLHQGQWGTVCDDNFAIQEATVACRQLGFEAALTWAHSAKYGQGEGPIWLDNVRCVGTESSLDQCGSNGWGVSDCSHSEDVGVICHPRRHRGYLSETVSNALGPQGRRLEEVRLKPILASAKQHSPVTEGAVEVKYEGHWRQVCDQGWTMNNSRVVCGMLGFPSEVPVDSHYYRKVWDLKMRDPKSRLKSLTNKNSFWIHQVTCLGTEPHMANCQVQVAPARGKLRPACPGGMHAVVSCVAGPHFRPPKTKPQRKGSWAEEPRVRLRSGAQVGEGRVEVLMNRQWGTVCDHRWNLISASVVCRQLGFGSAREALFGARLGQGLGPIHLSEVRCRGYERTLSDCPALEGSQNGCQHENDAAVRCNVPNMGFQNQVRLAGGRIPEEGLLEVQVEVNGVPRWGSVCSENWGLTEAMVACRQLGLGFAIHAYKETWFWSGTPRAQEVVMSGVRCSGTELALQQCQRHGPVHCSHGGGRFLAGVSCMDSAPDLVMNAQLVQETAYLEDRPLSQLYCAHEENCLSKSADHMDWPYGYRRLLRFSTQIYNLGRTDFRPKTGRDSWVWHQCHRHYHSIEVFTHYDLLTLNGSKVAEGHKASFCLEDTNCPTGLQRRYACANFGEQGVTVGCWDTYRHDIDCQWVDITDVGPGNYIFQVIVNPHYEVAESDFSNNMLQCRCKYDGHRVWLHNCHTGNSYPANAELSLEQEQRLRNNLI
The experiment in a line: Inhibition of recombinant human LOXL4 using putrescine as substrate preincubated with enzyme for 30 mins followed by substrate addition and measured every 2.5 mins for 30 mins by Amplex-Red oxidation assay. A digest of the protocol: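 Recombinant human LOXL3 or LOXL4 preincubated 30 min at 37 °C with compound in 1.2 M urea/50 mM borate pH 8.2, then Amplex Red (120 µM)/HRP (1.5 U/mL) with 2 mM putrescine; fluorescence read every 2.5 min for 30 min.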

Series [4] in a line: Stability in human plasma assessed as half life.

`CCOC(=O)c1ccc2c(c1)c(-c1cccc(S(=O)(=O)N(C)C)c1)c(C)n2C/C(F)=C/CN.Cl`: the inhibition entry in the series with Mus musculus [1] and in the series with Mus musculus [3] was “Active” each time. For the same molecule, the inhibition entry in the series on Mus musculus [2] was “Dose-dependent effect”.

Consider `Cc1c(-c2cccc(S(=O)(=O)N(C)C)c2)c2cc(C(=O)O)ccc2n1C/C(F)=C/CN.Cl`, for which the IC50 on Lysyl oxidase homolog 2 came to 13 nM; at Lysyl oxidase homolog 4 it was 280 nM. The half-life in series [4] is above 120 min.
